Runt-SMMHC FRET: inhibitors of human RUNX1 Runt domain binding to CBFb-SMMHC; Cerulean-Runt/Venus-CBFb-SMMHC FRET ratio 530/480, 1 h; 0.74% of 220,000 active; AID 1434; Q01196+Q13951; inhibition, % at 20 µM;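 active = mean inhibition across duplicate retests at 20 µM reaching about 50%, limit read from the data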;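 note: inhibitors lower the FRET ratio by blocking Runt binding to CBFb-SMMHC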
Target sequence (Q01196 whole entry, looked up, the tested form may be a part): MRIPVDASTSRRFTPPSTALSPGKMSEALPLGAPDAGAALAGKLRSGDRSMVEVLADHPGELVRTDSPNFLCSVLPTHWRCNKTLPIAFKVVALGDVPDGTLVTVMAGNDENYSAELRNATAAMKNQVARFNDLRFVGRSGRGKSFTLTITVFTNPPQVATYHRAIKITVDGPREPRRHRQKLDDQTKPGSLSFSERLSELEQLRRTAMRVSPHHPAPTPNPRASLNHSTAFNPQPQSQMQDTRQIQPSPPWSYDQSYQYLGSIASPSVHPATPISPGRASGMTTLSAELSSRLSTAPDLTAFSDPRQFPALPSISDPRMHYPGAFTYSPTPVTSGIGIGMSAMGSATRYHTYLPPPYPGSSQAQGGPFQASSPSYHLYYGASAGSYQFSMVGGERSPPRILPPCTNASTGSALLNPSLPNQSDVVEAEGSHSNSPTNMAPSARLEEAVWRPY
Target sequence (Q13951 whole entry, looked up, the tested form may be a part): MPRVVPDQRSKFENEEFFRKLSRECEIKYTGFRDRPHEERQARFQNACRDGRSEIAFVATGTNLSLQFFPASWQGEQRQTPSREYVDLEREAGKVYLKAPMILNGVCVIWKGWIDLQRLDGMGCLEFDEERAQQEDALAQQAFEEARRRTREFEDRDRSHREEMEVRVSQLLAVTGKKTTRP
Hck-Nef inh: blocks Nef-activated human Hck kinase; P08631; Recombinant Hck-YEEI plus Nef, Z-Lyte FRET kinase assay; inhibition, % at 20 µM; 0.68% of 220,000 active; AID 463187;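 active = Hck-Nef kinase inhibition above about 50%, limit read from the data; inactive = inhibition below that limit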
Runt-CBFb FRET: blocks binding of human RUNX1 Runt domain to CBFb; 0.46% of 220,000 active; Cerulean-Runt/Venus-CBFb FRET ratio 530/480, 1 h; inhibition, % at 20 µM;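 active = inhibition over about 50% at 20 µM in the single-dose screen, limit read from the data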
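Assay system: Cerulean-Runt domain / Medium: Tris 50 mM pH 7.5, KCl, K2SO4, 0.01% BSA / Timing: protein complex preformed 1 h, compound exposure 1 h, room temperature, dark / Measured by: FRET, excitation 422 nm, emission at 530 and 480 nm / Evaluation: loss of energy transfer signal / Control set: 5 µM unlabeled CBFb as full-inhibition high control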
RanGTP-Imp inh: disruptors of Ran-importin-beta complex formation – biochemical, FRET, CFP-Ran, YFP-importin-beta, homogeneous, primary screen | AID 2216 | inhibition, % (concentration not given with the values) | cell-free CFP-Ran/YFP-importin-beta FRET ratio | 1.1% of 300,000 active;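 active = more than half of the replicate wells show a fall in the fluorescence ratio signal beyond about 16%, limit read from the data, passing the limit was not always enough; inconclusive = exactly half of the replicate wells pass the set limit; inactive = fewer than half of replicates pass the limit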
TbHK1 inh: blocks Trypanosoma brucei hexokinase 1 activity | AID 1430 | 0.11% of 220,000 active | recombinant TbHK1, G6PDH-coupled NADH A340 | inhibition, % at 10 µM;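 active = inhibition of 50% or more in the single-dose primary screen; inactive = inhibition below 50%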
Hits are given with their value; - = inactive; ? = inconclusive; . = no result given. Shown are actives, neighbours in structure and some others; about 1.9% of the full set was active somewhere.

SMILES	Runt-SMMHC FRET	Hck-Nef inh	Runt-CBFb FRET	RanGTP-Imp inh	TbHK1 inh
O=C(O)CCN1C(=O)C2C3CC(C2C1=O)C1C(c2ccccc2)c2sc(=O)[nH]c2SC31 (stereo not drawn)	-	-	-	21	-
Cn1c(=O)c2c(ncn2Cc2ccccc2)n(C)c1=O	-	-	-	-	-
CN1Cc2c(N3CCOCC3)nc(SCc3ccccc3)c(C#N)c2CC1(C)C	62	-	-	27	-
N=c1c(C(=O)NC2CCCC2)cc2c(=O)n3ccccc3nc2n1CCCN1CCOCC1	.	.	.	139.7	.
Cc1ccccc1-n1ncc(C(C)NS(=O)(=O)c2ccccc2Cl)c1C (stereo not drawn)	.	.	.	-	.
COc1cccc(C(=O)Nc2nc3c(s2)CN(C)CC3)c1	86.8	-	.	-	-
CC1(C)CC(=O)C/C(=N/Nc2nc3ccccc3s2)C1	-	-	-	-	-
CCOc1ccc(C2C(C#N)=C(N)SC(N)=C2C#N)cc1OC	-	-	-	26	-
O=c1[nH]c(C2CCN(S(=O)(=O)c3ccccc3F)CC2)nc2c1nnn2Cc1ccc2c(c1)OCCO2	.	.	.	-	.
Cc1cccn2c(=O)c3cc(C(=O)NC4CCCCC4)c(=N)n(Cc4ccccc4)c3nc12	.	.	.	186	.
COc1cccc(C(=O)NC2CCN(CC(=O)Nc3cccc(C)c3C)CC2)c1	-	-	-	-	-
CC1CCCCN1CCCNc1ccc(C(CC(N)=O)NC(=O)Cc2ccc(Cl)cc2)cc1[N+](=O)[O-] (stereo not drawn)	.	.	.	-	.
COC(=O)CSc1nc(N2CCOCC2)c2c(c1C#N)CC(C)(C)N(C)C2	56	-	-	18	-
CCc1ccc(NC(=O)COc2cccc(-n3cnnn3)c2)cc1	.	.	.	-	.
CC1=Nc2ccccc2/C1=C\c1nc(-c2ccccc2)oc1O	-	-	-	-	-
CC1=Nc2ccccc2/C1=C/c1nc(-c2ccc(C)s2)oc1O	-	-	-	37.0	-
Nc1c(C(=O)NCc2ccc3c(c2)OCO3)c2nc3ccccc3nc2n1CCCN1CCOCC1	81	-	-	61	-
Cc1cccc(N2CC(C(=O)Nc3ccc4c(c3)OCCO4)CC2=O)c1C (stereo not drawn)	.	.	.	-	.
C/C=C/COC(=O)C1=C(C)NC(=O)NC1c1ccc2c(c1)OCO2 (stereo not drawn)	.	.	.	-	.
CN(C)Cc1c(O)ccc2cc(-c3nc4ccccc4n3C)c(=O)oc12	.	.	.	132	.
O=c1[nH]c2c(s1)C(c1ccccc1)C1C3CCC(C3)C1S2 (stereo not drawn)	-	-	-	26	-
CSc1nnc(-c2cc(Br)ccc2N=Cc2c(C)[nH]n(-c3ccccc3)c2=O)c(=O)[nH]1	-	-	-	-	-
COc1cc(-c2onc3ccc(Br)cc23)cc(OC)c1OC	111	-	67	-	-
C=CCOc1ccc(C2OC34CCCCC3C(C#N)(C#N)C2(C#N)C(=N)O4)cc1 (stereo not drawn)	50	-	-	46	-
CCOc1cc2nc3c4ccccc4n(C)c3nc2cc1OCC	-	-	-	38	-
SMILES	Runt-SMMHC FRET	Hck-Nef inh	Runt-CBFb FRET	RanGTP-Imp inh	TbHK1 inh
Cc1cc(C(F)(F)F)nc(NCc2cccnc2)n1	-	-	-	-	78.7
O=C(NC(NC(=O)c1ccccc1)C(=O)c1ccccc1)c1ccccc1	-	-	-	-	-
COc1ccc(-c2csc(NC(=O)C3CSC4(C)CCC(=O)N34)n2)c(OC)c1 (stereo not drawn)	.	.	.	-	.
COc1cccc(C2=NOC(C(=O)N3CCc4ccccc4C3)C2)c1 (stereo not drawn)	-	-	.	23	-
Cc1ccsc1/C=C1/NC(=O)N(Cc2ccc(F)cc2)C1=O	-	-	-	-	-
O=C(O)Cn1cccc1C(=O)c1ccccc1	-	-	.	-	-
Cc1cccc2c(N)c3c(nc12)CCCC3 (tested in a mixture with another compound)	-	-	-	.	-
CN(C(=O)COC(=O)C1CSC2(C)CCC(=O)N12)c1ccccc1 (stereo not drawn)	.	.	.	-	.
C=C(C)Cc1c(C)c(C#N)c2[nH]c3ccccc3n2c1=O	.	.	.	41.9	.
S=C(NCCc1cccc(Cl)c1)NC1CCCCC1	.	.	.	-	.
NS(=O)(=O)c1ccc(CCNC(=O)c2ccc3ccccc3n2)cc1	-	-	-	-	-
Cc1ccc(/C=N/NC(=O)c2nnn(-c3nonc3N)c2-c2cccs2)cc1	.	.	.	189	.
Cc1cc(/C=C2\SC(=S)N(C)C2=O)c(C)n1-c1ccc(O)cc1	-	-	-	37	-
CCCC[C@H](CN[C@@H](CNC)[C@H](C)CC)NCCC12CCC(CC1)C2	.	.	.	-	.
COCCCn1c(=N)c(C(=O)NCC2CCCO2)cc2c(=O)n3cccc(C)c3nc21 (stereo not drawn)	60	196	-	177	-
CCc1cc(=O)oc2c(C)c(O)c(CN3CCCCC3)cc12	78	-	73	53	-
O=C(N=C1SC2CS(=O)(=O)CC2N1CCc1ccc(F)cc1)C1CCCCC1 (stereo not drawn)	.	.	.	-	.
CC(=O)c1ccc(N/N=C(/C(N)=O)C2=NC(C)(C)Cc3ccccc32)cc1	-	72	-	-	-
COc1ccc(C(CNS(=O)(=O)c2ccc(C)cc2)N2CCN(C)CC2)cc1 (stereo not drawn)	.	.	.	-	.
Cc1ccccc1Cn1nc(C)c(NC(=O)c2cc3nc(-c4ccco4)cc(C(F)(F)F)n3n2)c1C	-	-	-	.	-
N=c1c(C(=O)NCc2ccco2)cc2c(=O)n3ccccc3nc2n1CC1CCCO1 (stereo not drawn)	.	-	.	130	-
COc1cccc(C(=O)Nc2sc3c(c2C#N)CCN(C(C)=O)C3)c1	51.1	-	-	.	-
COc1ccc(C2C3=C(CC(C)(C)CC3=O)Nc3c2c(=O)n(C)c(=O)n3C)cc1OC (stereo not drawn)	107	-	63	-	-
O=c1oc2ccc3ccccc3c2cc1-c1nnc(-c2ccccc2)o1	-	-	76	122	-
Cc1ccc(C(=O)NNC(=O)CSc2nnc(C(C)C)n2C)cc1	.	.	.	-	.
SMILES	Runt-SMMHC FRET	Hck-Nef inh	Runt-CBFb FRET	RanGTP-Imp inh	TbHK1 inh
COCCn1c(C)cc2c(c1=O)C(c1ccccc1F)C(C#N)=C(N)O2 (stereo not drawn)	-	-	-	63	-
CC12CC3CC(C)(C1)CC(C(=O)N1CCN(C(=O)c4ccco4)CC1)(C3)C2	.	.	.	-	.
COC(=O)c1c(NC(=O)CCCC(=O)O)sc(C)c1C	-	-	-	-	-
Cc1c(O)ccc2c(CN3CCN(Cc4ccccc4)CC3)cc(=O)oc12	.	.	.	54	.
CC1(C)CC(=O)C2=C(C1)OC1=C(C(=O)CC(C)(C)C1)C2c1ccc(O)cc1O	-	-	-	93	-
Cc1cccn2c(=O)c3cc(C#N)c(=O)n(Cc4cccnc4)c3nc12	-	.	79	.	.
CCN1CC=C2C(C1)C(c1ccc(Cl)s1)C(C#N)=C(N)C2(C#N)C#N (stereo not drawn)	82.0	-	-	50.4	-
O=c1cc(CCl)nc(Cc2c(Cl)cccc2Cl)[nH]1	.	.	.	-	.
COC(=O)C1=COC(C)C2CN3CCc4c([nH]c5ccccc45)C3CC12 (stereo not drawn)	-	-	-	122.3	-
